Measured values from PMC4827638 (Preventive Nutrition and Food Science, 2016).
Marks after values point to notes of the source that are not given here.

Assays:
Assay type in all cases: biochemical
[1] = OH radical scavenging activity; conditions: absorbance at 520 nm; triplicate
How it was run: (§1)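 Absorbance endpoint assays, read on a UV-visible spectrophotometer (H2O2 assay on a microplate reader). Percent scavenging was measured across a series of sample concentrations. IC50 was taken from a graph of inhibition percentage versus sample concentration. Triplicate analyses, reported as mean±SD.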

superoxide = conditions: xanthine-XO method, 560 nm; triplicate
How it was run: as §1

[2] = H2O2 radical scavenging activity; conditions: 405 nm; triplicate
How it was run: as §1

NO radical = conditions: nitrite scavenging effect, 520 nm; triplicate
How it was run: as §1

xanthine oxidase (XO) = xanthine oxidase (XO) (Bos taurus, UniProt P80457); test: XO inhibitory activity
tyrosinase = test: Tyrosinase inhibitory activity; conditions: L-DOPA substrate, 25°C, 2 min, pH 6.8; mean±SD

Sequence of xanthine oxidase (XO) (P80457 whole entry): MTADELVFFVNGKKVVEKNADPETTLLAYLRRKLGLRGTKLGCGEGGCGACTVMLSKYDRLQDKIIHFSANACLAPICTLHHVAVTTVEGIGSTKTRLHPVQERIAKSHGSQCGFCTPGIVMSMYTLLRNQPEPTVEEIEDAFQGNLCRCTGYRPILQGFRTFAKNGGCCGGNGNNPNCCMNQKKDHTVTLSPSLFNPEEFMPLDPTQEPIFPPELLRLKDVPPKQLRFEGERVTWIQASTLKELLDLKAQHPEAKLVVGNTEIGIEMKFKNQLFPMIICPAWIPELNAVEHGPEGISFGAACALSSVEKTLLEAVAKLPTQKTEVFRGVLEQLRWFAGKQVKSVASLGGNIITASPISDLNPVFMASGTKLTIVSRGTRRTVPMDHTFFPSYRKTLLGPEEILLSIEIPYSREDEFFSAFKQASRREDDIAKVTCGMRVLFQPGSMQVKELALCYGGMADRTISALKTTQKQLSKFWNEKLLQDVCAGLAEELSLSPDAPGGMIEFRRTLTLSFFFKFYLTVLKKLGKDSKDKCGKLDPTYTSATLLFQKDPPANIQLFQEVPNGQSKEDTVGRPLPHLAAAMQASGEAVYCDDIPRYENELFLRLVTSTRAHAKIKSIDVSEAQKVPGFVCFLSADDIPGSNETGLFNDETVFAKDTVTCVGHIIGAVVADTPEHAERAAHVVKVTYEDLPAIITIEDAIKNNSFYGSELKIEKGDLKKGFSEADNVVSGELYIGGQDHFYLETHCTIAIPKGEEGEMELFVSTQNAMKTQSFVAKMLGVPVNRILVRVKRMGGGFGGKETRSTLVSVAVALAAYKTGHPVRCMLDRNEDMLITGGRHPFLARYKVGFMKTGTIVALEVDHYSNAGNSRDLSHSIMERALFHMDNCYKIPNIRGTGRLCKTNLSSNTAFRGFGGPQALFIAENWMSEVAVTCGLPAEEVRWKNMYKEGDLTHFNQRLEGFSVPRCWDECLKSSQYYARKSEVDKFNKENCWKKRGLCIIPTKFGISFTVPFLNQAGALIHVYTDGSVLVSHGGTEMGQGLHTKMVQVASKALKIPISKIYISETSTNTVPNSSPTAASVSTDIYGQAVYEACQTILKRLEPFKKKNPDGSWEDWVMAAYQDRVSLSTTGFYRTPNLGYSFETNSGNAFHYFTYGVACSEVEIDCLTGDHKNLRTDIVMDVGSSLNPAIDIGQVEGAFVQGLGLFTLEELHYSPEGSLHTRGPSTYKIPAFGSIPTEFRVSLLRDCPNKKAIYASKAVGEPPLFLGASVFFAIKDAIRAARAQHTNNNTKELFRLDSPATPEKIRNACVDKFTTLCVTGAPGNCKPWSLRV

IC50 of OH radical scavenging activity [1]	IC50 of O2 radical scavenging activity (superoxide)	IC50 of H2O2 radical scavenging activity [2]	IC50 of NO radical scavenging activity (NO radical)	IC50 (xanthine oxidase (XO))	IC50 Tyrosinase inhibition (tyrosinase)	Compound
92.50 µg/mL	65.05 µg/mL	12.60 µg/mL	81.53 µg/mL	246 µM	101.931±2.601^a μg/mL	CC1=C(O)C(=O)C(C)(O)S1 (stereo not drawn) [Thiacremonone, 2,4-dihydroxy-2,5-dimethyl-thiophene-3-one]
104.93 µg/mL	99.43 µg/mL	42.42 µg/mL	122.64 µg/mL	–	–	O=C1O[C@H]([C@@H](O)CO)C(O)=C1O [ascorbic acid, Ascorbic acid]
12.93 ± 1.64 µg/mL	84.92 ± 2.34 µg/mL	39.40 ± 0.77 µg/mL	15.72 ± 1.22 µg/mL	–	–	Cc1c(C)c2c(c(C)c1O)CC[C@@](C)(CCC[C@H](C)CCC[C@H](C)CCCC(C)C)O2 [α-tocopherol]

Compound	IC50 of OH radical scavenging activity [1]	IC50 of O2 radical scavenging activity (superoxide)	IC50 of H2O2 radical scavenging activity [2]	IC50 of NO radical scavenging activity (NO radical)	IC50 (xanthine oxidase (XO))	IC50 Tyrosinase inhibition (tyrosinase)
COc1ccc(O)c(C(C)(C)C)c1 [BHA, butylated hydroxyanisole]	37.22 µg/mL	68.45 µg/mL	22.47 µg/mL	40.54 µg/mL	–	–
